In PMC13022283 (Scientific Reports, 2026):

How the values were obtained:
[1] = biological target: T1, h-NTPDase3 (Homo sapiens, UniProt O75355); test: h-NTPDase activity assay; assay type: biochemical; settings: for inhibition at 100 µM: read-out: % Inhibition h-NTPDase3
T1 sequence (O75355 1-529): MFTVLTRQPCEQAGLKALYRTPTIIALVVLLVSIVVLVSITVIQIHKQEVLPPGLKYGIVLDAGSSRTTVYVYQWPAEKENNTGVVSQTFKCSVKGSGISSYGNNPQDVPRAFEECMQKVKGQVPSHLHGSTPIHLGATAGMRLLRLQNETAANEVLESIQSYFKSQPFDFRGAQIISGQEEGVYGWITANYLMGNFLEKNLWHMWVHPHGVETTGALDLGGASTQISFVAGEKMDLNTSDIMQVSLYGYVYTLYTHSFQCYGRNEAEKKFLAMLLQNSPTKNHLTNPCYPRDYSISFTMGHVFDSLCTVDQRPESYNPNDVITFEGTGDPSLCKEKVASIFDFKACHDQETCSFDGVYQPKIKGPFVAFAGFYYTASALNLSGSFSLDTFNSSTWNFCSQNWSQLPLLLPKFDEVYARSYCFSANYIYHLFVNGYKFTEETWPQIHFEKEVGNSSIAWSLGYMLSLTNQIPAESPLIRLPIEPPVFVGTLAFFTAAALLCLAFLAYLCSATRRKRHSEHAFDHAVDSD
How it was run: (§1)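 Human NTPDase1, -2, -3 or -8 came from COS-7 cells transfected with plasmids via Lipofectamine, harvested at 44–48 h, sonicated and cleared of nuclei, with protein measured by Bradford. Enzyme per well was 12, 37, 43 or 63 ng respectively. Compound (0.1 mM final) was pre-incubated 10 min at 37 °C in 50 mM Tris–HCl, 5 mM CaCl2, pH 7.4. The reaction was started with ATP (100 µM), run 15 min, and stopped with malachite green; Pi was read at 630 nm.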

[2] = biological target: T2, h-e5’NT (Homo sapiens, UniProt P21589); test: h-e5’NT activity assay; assay type: biochemical; settings: for inhibition at 100 µM: read-out: % Inhibition h-e5’NT
T2 sequence (P21589 27-574): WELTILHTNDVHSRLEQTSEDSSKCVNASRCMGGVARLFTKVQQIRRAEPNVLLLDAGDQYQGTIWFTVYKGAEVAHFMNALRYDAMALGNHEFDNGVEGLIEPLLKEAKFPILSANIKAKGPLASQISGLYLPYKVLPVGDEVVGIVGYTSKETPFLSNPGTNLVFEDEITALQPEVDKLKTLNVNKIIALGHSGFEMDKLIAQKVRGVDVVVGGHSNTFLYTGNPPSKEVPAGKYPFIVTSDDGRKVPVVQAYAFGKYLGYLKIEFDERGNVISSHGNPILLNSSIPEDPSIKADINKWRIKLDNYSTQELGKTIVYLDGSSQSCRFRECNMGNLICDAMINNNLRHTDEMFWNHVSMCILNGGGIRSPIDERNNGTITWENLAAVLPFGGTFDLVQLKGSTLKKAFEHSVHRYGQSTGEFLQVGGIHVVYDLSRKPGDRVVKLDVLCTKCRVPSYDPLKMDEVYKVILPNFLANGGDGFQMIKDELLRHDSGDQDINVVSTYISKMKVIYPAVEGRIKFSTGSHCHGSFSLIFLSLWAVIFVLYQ
How it was run: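 Human ecto-5′-nucleotidase from transfected COS-7 cells was pre-incubated 10 min at 37 °C with compound (0.1 mM final) in 50 mM Tris–HCl with MgCl₂ and CaCl₂, pH 7.4. The reaction was started with AMP (2 mM solution as added) and run 20 min at 37 °C. Released phosphate was detected with malachite green at 630 nm, in triplicate.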

[3] = biological target: T3, h-NTPDase1 (Homo sapiens, UniProt P49961); test: h-NTPDase activity assay; assay type: biochemical; settings: for inhibition at 100 µM: read-out: % Inhibition h-NTPDase1
T3 sequence (P49961 1-510): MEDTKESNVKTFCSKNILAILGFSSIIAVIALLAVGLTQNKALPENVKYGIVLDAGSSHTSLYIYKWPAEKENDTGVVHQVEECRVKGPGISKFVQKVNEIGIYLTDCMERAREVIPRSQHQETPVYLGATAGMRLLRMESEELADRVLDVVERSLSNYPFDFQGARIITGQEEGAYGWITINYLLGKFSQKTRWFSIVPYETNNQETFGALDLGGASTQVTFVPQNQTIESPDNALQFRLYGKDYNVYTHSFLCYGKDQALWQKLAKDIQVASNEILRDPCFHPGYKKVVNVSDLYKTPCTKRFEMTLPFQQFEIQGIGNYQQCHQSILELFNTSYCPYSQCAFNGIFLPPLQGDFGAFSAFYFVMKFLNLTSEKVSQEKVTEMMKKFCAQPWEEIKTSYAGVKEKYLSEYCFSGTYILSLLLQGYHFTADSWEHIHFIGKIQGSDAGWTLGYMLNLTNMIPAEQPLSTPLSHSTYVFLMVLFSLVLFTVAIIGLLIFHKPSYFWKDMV

[4] = biological target: T4, h-NPP1 (Homo sapiens, UniProt P22413); test: h-NPP1 activity assay; assay type: biochemical; settings: for inhibition at 100 µM: read-out: % Inhibition h-NPP1
T4 sequence (P22413 1-925): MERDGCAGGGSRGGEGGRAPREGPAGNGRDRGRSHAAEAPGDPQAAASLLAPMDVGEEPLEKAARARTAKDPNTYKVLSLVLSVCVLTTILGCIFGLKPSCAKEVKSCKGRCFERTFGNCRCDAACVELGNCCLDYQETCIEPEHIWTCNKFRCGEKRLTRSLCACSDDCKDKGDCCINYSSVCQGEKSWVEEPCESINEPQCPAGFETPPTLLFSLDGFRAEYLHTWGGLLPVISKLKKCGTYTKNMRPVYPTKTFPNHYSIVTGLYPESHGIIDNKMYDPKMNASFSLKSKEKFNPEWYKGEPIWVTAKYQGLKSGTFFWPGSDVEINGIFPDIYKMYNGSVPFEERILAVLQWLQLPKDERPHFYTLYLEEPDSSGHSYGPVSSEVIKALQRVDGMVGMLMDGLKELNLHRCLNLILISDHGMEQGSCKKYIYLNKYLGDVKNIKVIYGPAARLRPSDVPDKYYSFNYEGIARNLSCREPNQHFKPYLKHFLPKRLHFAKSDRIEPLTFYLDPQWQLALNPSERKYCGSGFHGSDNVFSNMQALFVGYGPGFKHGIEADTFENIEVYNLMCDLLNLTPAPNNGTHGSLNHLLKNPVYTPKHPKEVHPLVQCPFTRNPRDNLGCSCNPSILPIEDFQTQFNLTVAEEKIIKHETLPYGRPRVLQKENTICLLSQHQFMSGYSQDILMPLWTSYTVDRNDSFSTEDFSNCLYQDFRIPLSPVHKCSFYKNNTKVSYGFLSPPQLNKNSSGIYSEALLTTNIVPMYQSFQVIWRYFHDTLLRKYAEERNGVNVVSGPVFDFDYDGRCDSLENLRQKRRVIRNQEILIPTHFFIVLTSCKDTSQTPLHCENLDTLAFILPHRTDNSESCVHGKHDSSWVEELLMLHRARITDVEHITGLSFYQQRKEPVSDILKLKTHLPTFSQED

[5] = test system: h-NTPDases; test: h-NTPDase activity assay, all four isoenzymes; assay type: biochemical, human
How it was run: as §1

[6] = test system: MCF-7 breast cancer cells; test: MTT assay; assay type: cell-based, human; settings: MCF-7, 100 μM, 24 h, 100 µM
[7] = MTT assay; assay type: cell-based, human; settings: human, MCF-7 breast cancer cells, MCF-7, 100 μM; for cytotoxicity at 24 h, 100 µM: % Cytotoxicity ± SD; for viability at 24 h, 100 µM: % Viability
[8] = biological target: T5, h-NTPDase2 (Homo sapiens, UniProt Q9Y5L3); test: h-NTPDase activity assay; assay type: biochemical; settings: for inhibition at 100 µM: read-out: % Inhibition h-NTPDase2
T5 sequence (Q9Y5L3 1-495): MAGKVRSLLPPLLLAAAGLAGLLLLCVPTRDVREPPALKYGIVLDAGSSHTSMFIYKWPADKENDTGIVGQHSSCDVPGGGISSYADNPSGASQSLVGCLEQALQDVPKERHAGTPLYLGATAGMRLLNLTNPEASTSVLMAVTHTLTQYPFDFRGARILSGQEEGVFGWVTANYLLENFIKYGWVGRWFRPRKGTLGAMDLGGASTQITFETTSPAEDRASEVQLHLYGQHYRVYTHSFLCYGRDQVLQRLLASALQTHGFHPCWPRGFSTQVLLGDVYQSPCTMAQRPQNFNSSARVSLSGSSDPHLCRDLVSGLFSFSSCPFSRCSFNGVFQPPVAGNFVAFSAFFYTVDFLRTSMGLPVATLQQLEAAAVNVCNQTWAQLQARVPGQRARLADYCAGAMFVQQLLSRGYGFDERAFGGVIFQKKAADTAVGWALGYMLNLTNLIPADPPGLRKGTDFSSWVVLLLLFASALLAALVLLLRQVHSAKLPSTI

[9] = test system: h-NTPDase1, -2, -3, and -8 isoenzymes, h-NPP1, and h-e5′NT; test: Enzymatic assays, all ectonucleotidases; assay type: biochemical, human; settings: at 100 µM
[10] = biological target: T6, h-NTPDase8 (Homo sapiens, UniProt Q5MY95); test: h-NTPDase activity assay; assay type: biochemical
T6 sequence (Q5MY95 1-495): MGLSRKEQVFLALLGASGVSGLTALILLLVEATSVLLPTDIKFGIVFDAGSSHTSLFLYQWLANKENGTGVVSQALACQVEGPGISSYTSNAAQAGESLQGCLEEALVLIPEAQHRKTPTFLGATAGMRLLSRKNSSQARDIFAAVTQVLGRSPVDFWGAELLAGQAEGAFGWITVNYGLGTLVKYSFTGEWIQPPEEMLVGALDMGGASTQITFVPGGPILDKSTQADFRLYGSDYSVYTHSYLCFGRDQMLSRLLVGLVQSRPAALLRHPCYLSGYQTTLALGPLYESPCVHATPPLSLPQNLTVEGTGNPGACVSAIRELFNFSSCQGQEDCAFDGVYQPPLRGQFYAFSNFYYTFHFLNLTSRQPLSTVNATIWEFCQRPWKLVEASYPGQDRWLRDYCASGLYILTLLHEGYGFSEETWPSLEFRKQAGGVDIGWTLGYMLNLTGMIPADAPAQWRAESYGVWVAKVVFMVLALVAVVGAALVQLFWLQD

Structure (SMILES)	inhibition at 100 µM [1]	IC50 [2]	inhibition at 100 µM [2]	inhibition at 100 µM [3]	IC50 [4]	inhibition at 100 µM [4]	activity against all four h-NTPDase isoenzymes [5]	% Cytotoxicity ± SD [6]	cytotoxicity at 24 h, 100 µM [7]	viability at 24 h, 100 µM [7]	inhibition at 100 µM [8]	% inhibition for all enzymes except h-e5′NT [9]	inhibition at 100 µM ([10]; read-out: % Inhibition h-NTPDase8, at 100 µM)	% Viability [6]	IC50 [1]	IC50 [8]	IC50 [3]	IC50 [10]
O=C(NCc1ccc(Cl)cc1)c1ccc2ncccc2c1 [Compound 4a, N-(4-chlorobenzyl)quinoline-6-carboxamide]	30.6%	92 ± 20 nM	67.9%	37%	0.23 ± 0.02 µM	67%	poor activity	37.3 ± 1.80%	37%	62.7%	–	–	–	–	–	–	–	–
COc1ccc(CNC(=O)c2ccc3ncccc3c2)c(OC)c1 [Compound 4i, N-(2,4-dimethoxybenzyl)quinoline-6-carboxamide]	25.1%	990 ± 130 nM	54.9%	19.5%	–	–	poor activity	–	41.5 ± 0.31%	58.5%	39.6%	less than 50%	29.8%	–	–	–	–	–
O=C(NCc1ccc(Cl)cc1Cl)c1ccc2ncccc2c1 [Compound 4j, N-(2,4-dichlorobenzyl)quinoline-6-carboxamide]	35.6%	440 ± 70 nM	72.4%	33.1%	13.5 ± 1.24 µM	85.5%	poor activity	–	55 ± 1.36%	43 to 45%	26.2%	–	–	45.0%	–	–	–	–
Nc1c(S(=O)(=O)O)cc(Nc2ccc(Nc3nc(Cl)nc(Nc4cccc(S(=O)(=O)O)c4)n3)c(S(=O)(=O)O)c2)c2c1C(=O)c1ccccc1C2=O [Reactive blue 2, reference compound]	–	–	–	–	–	–	–	–	–	–	–	–	–	–	4.31 ± 0.41 µM	24.1 ± 3.01 µM	16.1 ± 1.02 µM	101 ± 2.34 µM
Cc1ccc(C(=O)Nc2ccc(S(=O)(=O)O)c3cc(S(=O)(=O)O)cc(S(=O)(=O)O)c23)cc1NC(=O)c1cccc(NC(=O)Nc2cccc(C(=O)Nc3cc(C(=O)Nc4ccc(S(=O)(=O)O)c5cc(S(=O)(=O)O)cc(S(=O)(=O)O)c45)ccc3C)c2)c1 [Suramin, reference compound]	–	42100 ± 7800 nM	–	–	–	–	–	–	–	–	–	–	–	–	–	–	–	–
